Laboratory results published in the EternaBench riboswitch data.

Tested on: MS2 coat protein
Assay: apparent Kd, MS2 coat protein; higher = weaker binding; RNA-MaP array; FMN 200 µM where present
How it was run: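 In 100 mM Tris-HCl pH 7.5, 80 mM KCl, 4 mM MgCl2, BSA, DTT, yeast tRNA and Tween-20, SNAP-549-labelled MS2 coat protein was titrated from 0.7 or 1.5 nM, doubling to 3 µM, over designs transcribed by stalled E. coli RNA polymerase on Illumina sequencing-chip clusters. This was done first without ligand, then with ligand held constant. After green signal was normalised to red-channel RNA signal and control-cluster median Fmax, the apparent Kd was taken as the median of filtered per-cluster binding-curve fits.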

[1] = designed as: ON switch for flavin mononucleotide, no ligand
[2] = ligand present: flavin mononucleotide, designed as: ON switch for flavin mononucleotide
[3] = designed as: OFF switch for flavin mononucleotide, no ligand
[4] = ligand present: flavin mononucleotide, designed as: OFF switch for flavin mononucleotide

Sequence: GGACAUGUACAGAAGGGCAAUUUAUUUAUUGAUUAUUUAGUUCUGUAUUGCAGGAUAUGUAAAACAUGAGGAUCACCCAUGUCC
- apparent Kd [1]: 0.0735 µM
- apparent Kd [2]: 0.0564 µM

Sequence: GGACAUUUACAGAAGGGCAAGCUCGAAAGCGGAGAACGCGAACGAGCUUGCAGGAUAUGUUGAACAUGAGGAUCACCCAUGUCU
- apparent Kd [2]: 0.00708 µM

Sequence: GGACAUUUACAGAAGGGCAAGUUGGAUCGCGGAUAACGCGAUCCGACUUGCAGGAUAUGUUGAACAUGAGGAUCACCCAUGUCC
- apparent Kd [1]: 0.012 µM
- apparent Kd [2]: 0.0098 µM

Sequence: GGACCUCCUGAGGAUAUUGCAUCACCCGACUGAUAAGAAGGCAGAACAUGAGGAUCACCCAUGUGGGUACUCGG
- apparent Kd [3]: 0.0323 µM
- apparent Kd [4]: 0.0361 µM

Sequence: GGACGUCACAUCUACAUGAGGAUCACCCAUGUCUCUUGAUAUGAGGAUAUGUAUACGAAUCGUUUAUAGAAGGCAUGGACGUCC
- apparent Kd [1]: 0.286 µM
- apparent Kd [2]: 0.312 µM

Sequence: GGACGUCACAUGAACAUGAGGAUCACCCAUGUAAAUUCUCAUGAGGAUAUGGAACCUAAUUGGUUCCAGAAGGCAUGGACGUCC
- apparent Kd [1]: 1.27 µM
- apparent Kd [2]: 0.381 µM

Sequence: GGACGUCACAUUAACAUGAGGAUCACCCAUGUCUCUAGACAUGAGGAUAUGGAUCCUAAUUGGAUCCAGAAGGCAUGGACGUCC
- apparent Kd [1]: 1.03 µM
- apparent Kd [2]: 0.143 µM

Sequence: GGACGUCAGAUUAACAUGAGGAUCACCCAUGUCUUUUGACAUGAGGAUAUGCAUCCUAAUUGGAUGCAGAAGGCAUGGACGUCC
- apparent Kd [1]: 1.02 µM
- apparent Kd [2]: 0.084 µM

Sequence: GGACGUCAGAUUAACAUGAGGAUCACCCAUGUCUUUUGACAUGAGGAUAUGGUUGGUAAUUCCAACCAGAAGGCAUGGACGUCC
- apparent Kd [1]: 1.1 µM
- apparent Kd [2]: 0.125 µM

Sequence: GGAGACCUCAUAGGAUAUGCUGGACUUUGUCCAGCAGAAGGGUGAAAACAUGAGGAUCACCCAUGUAUGGUCUCCAAAUUUAAU
- apparent Kd [1]: 0.992 µM
- apparent Kd [2]: 0.327 µM

Sequence: GGAGAGUCAGGAUAUACAUGAGGAUCACCCAUGUUGGAAAGUGGAGGGACGGGAGUCCGUAGAAGGGACGAGAG
- apparent Kd [3]: 0.0344 µM
- apparent Kd [4]: 0.0277 µM

Sequence: GGAGCAACAUGAGGAUCACCCAUGUAGGAUAUCGCUAUUGUAAUCAUGAAACAUGAUUACAAUAGCGAGAAGGACAUAUGCUCC
- apparent Kd [3]: 0.00602 µM
- apparent Kd [4]: 0.00916 µM

Sequence: GGAGCACACAUUCACAUGAGGAUCACCCAUGUCAAAAGACAUGAGGAUAUGGAUCCGAAAAGGAUCCAGAAGGCAUGGUGCUCC
- apparent Kd [1]: 0.483 µM
- apparent Kd [2]: 0.0255 µM

Sequence: GGAGCACGCACAGGAUAUCCGGCGGCGCUCGUCGGAGAAGGGUGACAUGAGGAUCACCCAUGUACGUGCAACUUAGUUUAAGAG
- apparent Kd [1]: 0.0371 µM
- apparent Kd [2]: 0.0296 µM

Sequence: GGAGGACAUGAGGAUCACCCAUGUGGAUGAUCGCUAGGAUAUGCGUGCGGGAGGAGUGGUGCAGAAGGAGUGGGAU
- apparent Kd [1]: 0.35 µM
- apparent Kd [2]: 0.272 µM

Sequence: GGAGGACGAAACAUGAGGAUCACCCAUGUGUUAUAAUUAAUAUAGGAUAUGUUUAUACUUUUUGGGCAGAAGGAUGAUAAUGCC
- apparent Kd [1]: 0.0196 µM
- apparent Kd [2]: 0.0161 µM

Sequence: GGAGGAGGUGUAGGAUAUAUAGAGGAGGGAGGGAUAGAAGGACAUGAGGAUCACCCAUGUGAGGAGGAGGAGGGAGGGAGGAGG
- apparent Kd [3]: 0.0135 µM
- apparent Kd [4]: 0.0119 µM

Sequence: GGAUACAUACAGAAGGAUAUGAGAACAAAGACAUGAGGAUCACCCAUGUACAAAAGGUGGAACAAUCAGAAGGUCUAAACAACAAA
- apparent Kd [1]: 0.0722 µM
- apparent Kd [2]: 0.0612 µM

Sequence: GGAUAGGACAGAGGAUAUACAGAUAGGAUCUACUAUCAAACAGUCCUAACAUGAGGAUCACCCAUGUAGAAGGCUGUCCUAUCG
- apparent Kd [3]: 0.0217 µM
- apparent Kd [4]: 0.0803 µM

Sequence: GGAUAGGACAGAGGAUAUACGAGCUAGAGAUACUAGCAAAAUUUCCUCACAUGAGGAUCACCCAUGUAGAAGGCUGUCCUAUCG
- apparent Kd [3]: 0.0175 µM
- apparent Kd [4]: 0.536 µM

Sequence: GGAUAGGACAGAGGAUAUACGUGCUAGAGAUACUAGCAAAAUUUCAUCACAUGAGGAUCACCCAUGUAGAAGGCUGUCCUAUCG
- apparent Kd [3]: 0.00481 µM
- apparent Kd [4]: 0.00863 µM

Sequence: GGAUAGGACAGAGGAUAUACGUGCUAGAGAUACUAGCAAAAUUUCCGCACAUGAGGAUCACCCAUGUAGAAGGCUGUCCUAUCG
- apparent Kd [3]: 0.00582 µM
- apparent Kd [4]: 0.00926 µM

Sequence: GGAUAGGACAGAGGAUAUACGUGCUAGAGAUACUAGCAAAAUUUCCUAACAUGAGGAUCACCCAUGUAGAAGGCUGUCCUAUCG
- apparent Kd [3]: 0.00661 µM
- apparent Kd [4]: 0.0133 µM

Sequence: GGAUAGGACAGAGGAUAUACGUGCUAGAGAUACUAGCAAAAUUUCCUCACAUGAGGAUCACCCAUGUAGAAGGCAGUCCUAUCG
- apparent Kd [3]: 0.00495 µM
- apparent Kd [4]: 0.00733 µM

Sequence: GGAUAGGACAGAGGAUAUACGUGCUAGAGAUACUAGCAAAAUUUCCUCACAUGAGGAUCACCCAUGUAGAAGGCCGUCCUAUCG
- apparent Kd [3]: 0.00602 µM
- apparent Kd [4]: 0.0197 µM

Sequence: GGAUAGGACAGAGGAUAUACGUGCUAGAGAUACUAGCAAAAUUUCCUCACAUGAGGAUCACCCAUGUAGAAGGCUGUCCCAUCG
- apparent Kd [3]: 0.0153 µM
- apparent Kd [4]: 0.327 µM

Sequence: GGAUAGGACAGAGGAUAUACGUGCUAGAGAUACUAGCAAAAUUUCCUCACAUGAGGAUCACCCAUGUAGAAGGCUGUCCUUUCG
- apparent Kd [3]: 0.0179 µM
- apparent Kd [4]: 0.473 µM

Sequence: GGAUAGGACAGAGGAUAUACGUGCUAGAGAUACUAGCAAAAUUUCUUCACAUGAGGAUCACCCAUGUAGAAGGCUGUCCUAUCG
- apparent Kd [3]: 0.00455 µM
- apparent Kd [4]: 0.0056 µM
